# Source: ChEMBL document CHEMBL4014276, “Diphenylurea derivatives for combating methicillin- and vancomycin-resistant Staphylococcus aureus” (Eur J Med Chem, 2017)
# Calls of active or inactive are those of the source. The rule behind the calls is not given here.
# How the values were obtained:
# [1] = system: Staphylococcus aureus; assay: Antibacterial activity against methicillin-resistant Staphylococcus aureus USA400 NRS123 clinical isolate after 20 hrs by broth microdilution method; type: functional; details: USA400 NRS123, 20 h
# Method in brief: (§1)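 CLSI broth microdilution in cation-adjusted Mueller Hinton broth; compounds serially diluted, triplicate samples; 37 °C, 20 h. MIC read visually as lowest concentration with no visible growth; mean of triplicate determinations reported.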
# [2] = system: Staphylococcus aureus; assay: Antibacterial activity against methicillin-resistant Staphylococcus aureus USA200 NRS383 clinical isolate preincubated followed by bacterial subculturing for 2 weeks; type: functional
# [3] = system: Staphylococcus aureus; assay: Antibacterial activity against Staphylococcus aureus RN4220 NRS107 clinical isolate after 20 hrs by broth microdilution method; type: functional; details: RN4220 NRS107, 20 h; method in brief: as §1
# [4] = system: Staphylococcus aureus; assay: Antibacterial activity against methicillin-resistant Staphylococcus aureus USA300 NRS384 clinical isolate after 20 hrs by broth microdilution method; type: functional; details: USA300 NRS384, 20 h; method in brief: as §1
# [5] = system: Staphylococcus aureus; assay: Bactericidal activity against methicillin-resistant Staphylococcus aureus USA200 NRS383 clinical isolate after 18 hrs by broth microdilution method; type: functional; details: USA200 NRS383, 18 h
# Method in brief: (§2)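 From MIC wells without visible growth, 5 uL spotted onto Tryptic soy agar, incubated 37 °C for at least 18 h; MBC taken as lowest concentration giving 99.9% growth inhibition.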
# [6] = system: Staphylococcus aureus; assay: Antibacterial activity against vancomycin-resistant Staphylococcus aureus VRSA10 after 20 hrs by broth microdilution method; type: functional; details: VRSA10, 20 h; method in brief: as §1
# [7] = system: Staphylococcus aureus; assay: Bactericidal activity against methicillin-resistant Staphylococcus aureus USA400 NRS123 clinical isolate after 18 hrs by broth microdilution method; type: functional; details: USA400 NRS123, 18 h; method in brief: as §2
# [8] = system: Staphylococcus aureus; assay: Antibacterial activity against vancomycin-resistant Staphylococcus aureus VRSA4 after 20 hrs by broth microdilution method; type: functional; details: VRSA4, 20 h; method in brief: as §1
# [9] = system: Staphylococcus aureus; assay: Antibacterial activity against methicillin-resistant Staphylococcus aureus USA100 NRS382 clinical isolate after 20 hrs by broth microdilution method; type: functional; details: USA100 NRS382, 20 h; method in brief: as §1
# [10] = system: Staphylococcus aureus; assay: Antibacterial activity against methicillin-resistant Staphylococcus aureus USA400 NRS123 clinical isolate preincubated followed by bacterial subculturing for 2 weeks; type: functional
# [11] = system: Staphylococcus aureus; assay: Bactericidal activity against vancomycin-resistant Staphylococcus aureus VRSA10 after 18 hrs by broth microdilution method; type: functional; details: VRSA10, 18 h; method in brief: as §2
# [12] = system: Staphylococcus aureus; assay: Bactericidal activity against Staphylococcus aureus RN4220 NRS107 clinical isolate after 18 hrs by broth microdilution method; type: functional; details: RN4220 NRS107, 18 h; method in brief: as §2
# [13] = system: Staphylococcus aureus; assay: Antibacterial activity against methicillin-resistant Staphylococcus aureus USA300 NRS384 clinical isolate preincubated followed by bacterial subculturing for 2 weeks; type: functional
# [14] = system: Staphylococcus aureus; assay: Antibacterial activity against methicillin-resistant Staphylococcus aureus USA100 NRS382 clinical isolate preincubated followed by bacterial subculturing for 2 weeks; type: functional
# [15] = system: Staphylococcus aureus; assay: Bactericidal activity against methicillin-resistant Staphylococcus aureus USA100 NRS382 clinical isolate after 18 hrs by broth microdilution method; type: functional; details: USA100 NRS382, 18 h; method in brief: as §2
# [16] = system: Staphylococcus aureus; assay: Antibacterial activity against methicillin-resistant Staphylococcus aureus USA200 NRS383 clinical isolate after 20 hrs by broth microdilution method; type: functional; details: USA200 NRS383, 20 h; method in brief: as §1
# [17] = system: Staphylococcus aureus; assay: Bactericidal activity against vancomycin-resistant Staphylococcus aureus VRSA4 after 18 hrs by broth microdilution method; type: functional; details: VRSA4, 18 h; method in brief: as §2
# [18] = system: Staphylococcus aureus; assay: Bactericidal activity against methicillin-resistant Staphylococcus aureus USA300 NRS384 clinical isolate after 18 hrs by broth microdilution method; type: functional; details: USA300 NRS384, 18 h; method in brief: as §2
# [19] = Intrinsic clearance in human liver microsomes in presence of NADPH by LC-MS/MS method; type: ADME, microsome; details: read-out: CLH
# [20] = Half life in human liver microsomes in presence of NADPH by LC-MS/MS method; type: ADME, microsome
# [21] = system: Staphylococcus aureus; assay: Bactericidal activity against methicillin-resistant Staphylococcus aureus USA400 assessed as time required to reduce log10CFU of bacterial load at 4 times MIC by time kill assay; type: functional
# [22] = Apparent permeability across basolateral to apical side in human Caco2 cells at 10 uM after 2 hrs by LC-MS/MS method; type: ADME, cell-based; details: Caco-2
SMILES,MIC [1] [µg/mL],Activity [2],MIC [3] [µg/mL],MIC [4] [µg/mL],MBC [5] [µg/mL],MIC [6] [µg/mL],MBC [7] [µg/mL],MIC [8] [µg/mL],MIC [9] [µg/mL],Activity [10],MBC [11] [µg/mL],MBC [12] [µg/mL],Activity [13],Activity [14],MBC [15] [µg/mL],MIC [16] [µg/mL],MBC [17] [µg/mL],MBC [18] [µg/mL],further results
C/C(=N\NC(=N)N)c1ccc(NC(=O)c2cc(F)c(F)c(F)c2)cc1,16,–,–,–,–,–,–,–,–,–,–,–,–,–,–,–,–,–,–
C/C(=N\NC(=N)N)c1ccc(NC(=O)c2ccc3c(c2)OCCN3C)cc1,16,–,–,–,–,–,–,–,–,–,–,–,–,–,–,–,–,–,–
C/C(=N\NC(=N)N)c1ccc(NC(=O)Nc2ccc(OCC(C)C)cc2)cc1,8,Active,4,4,4,4,16,4,8,Active,8,4,Active,Active,8,4,8,8,–
CCCCCCOc1ccc(NC(=O)Nc2ccc(/C(C)=N/NC(=N)N)cc2)cc1,8,Active,8,8,8,8,16,8,4,Active,8,8,Active,Active,4,4,8,16,–
C/C(=N\NC(=N)N)c1ccc(NC(=O)c2cccc(Oc3ccccc3)c2)cc1,16,–,–,–,–,–,–,–,–,–,–,–,–,–,–,–,–,–,–
CCCCOc1ccc(NC(=O)Nc2ccc(/C(C)=N/NC(=N)N)cc2)cc1,8,Active,16,16,32,16,32,16,16,Active,32,> 64,Active,Active,16,16,16,16,microsomal CLint [19]: 51 µL/min/mg; half-life [20]: 1.09 h
CCCCc1ccc(NC(=O)Nc2ccc(/C(C)=N/NC(=N)N)cc2)cc1,8,–,–,–,–,–,–,–,–,–,–,–,–,–,–,–,–,–,microsomal CLint [19]: 190 µL/min/mg; half-life [20]: 0.217 h
C/C(=N\NC(=N)N)c1ccc(NC(=O)Nc2ccc(OC3CCCC3)cc2)cc1,–,Active,–,–,128,–,–,–,64,Active,–,–,Active,Active,64,64,–,–,–
C/C(=N\NC(=N)N)c1ccc(NC(=O)c2cc(-c3ccccc3)n(C)n2)cc1,> 32,–,–,–,–,–,–,–,–,–,–,–,–,–,–,–,–,–,–
CCCCCCCOc1ccc(NC(=O)Nc2ccc(/C(C)=N/NC(=N)N)cc2)cc1,16,Active,8,16,8,16,16,8,16,Active,16,8,Active,Active,16,8,8,16,–
C/C(=N\NC(=N)N)c1ccc(NC(=O)Nc2ccc(OCc3ccccc3)cc2)cc1,8,Active,8,8,16,8,> 64,8,4,Active,> 64,8,Active,Active,> 128,8,8,8,–
C/C(=N\NC(=N)N)c1ccc(NC(=O)Nc2ccc(OCCCC(C)C)cc2)cc1,4,Active,4,8,8,4,8,4,4,Active,4,4,Active,Active,8,4,4,8,Time [21]: <=4 hr
CC(=O)NC[C@H]1CN(c2ccc(N3CCOCC3)c(F)c2)C(=O)O1 [LINEZOLID],–,–,–,–,32,–,32,–,–,–,16,32,–,–,16,–,8,16,–
CCCOc1ccc(NC(=O)Nc2ccc(/C(C)=N/NC(=N)N)cc2)cc1,4,Active,8,8,16,8,16,8,8,Active,16,8,Active,Active,8,8,8,16,–
CCCCCCCCOc1ccc(NC(=O)Nc2ccc(/C(C)=N/NC(=N)N)cc2)cc1,32,Active,16,16,16,16,32,16,16,Active,32,32,Active,Active,32,16,32,16,–
CCC(CC)COc1ccc(NC(=O)Nc2ccc(/C(C)=N/NC(=N)N)cc2)cc1,–,Active,–,–,–,–,–,–,128,Active,–,–,Active,Active,–,–,–,–,–
C/C(=N\NC(=N)N)c1ccc(NC(=O)Nc2ccc(C(C)(C)C)cc2)cc1,–,Active,–,–,–,–,–,–,64,Active,–,–,Active,Active,128,–,–,–,microsomal CLint [19]: 20 µL/min/mg; half-life [20]: 2.9 h
C/C(=N\NC(=N)N)c1ccc(NC(=O)Nc2nc3ccccc3s2)cc1,10,–,–,–,–,–,–,–,–,–,–,–,–,–,–,–,–,–,–
C/C(=N\NC(=N)N)c1ccc(NC(=O)Cc2cc(F)cc(F)c2)cc1,16,–,–,–,–,–,–,–,–,–,–,–,–,–,–,–,–,–,–
CC(=O)Oc1ccccc1C(=O)Nc1ccc(/C(C)=N/NC(=N)N)cc1,> 32,–,–,–,–,–,–,–,–,–,–,–,–,–,–,–,–,–,–
C/C(=N\NC(=N)N)c1ccc(NC(=O)Cc2ccc(F)cc2)cc1,16,–,–,–,–,–,–,–,–,–,–,–,–,–,–,–,–,–,–
COc1ccc(C(=O)Nc2ccc(/C(C)=N/NC(=N)N)cc2)cc1OC,16,–,–,–,–,–,–,–,–,–,–,–,–,–,–,–,–,–,–
CCCCCCCCCOc1ccc(NC(=O)Nc2ccc(/C(C)=N/NC(=N)N)cc2)cc1,32,Active,32,32,32,32,64,16,32,Active,32,64,Active,Active,32,16,16,32,–
CNC(=C[N+](=O)[O-])NCCSCc1ccc(CN(C)C)o1 [RANITIDINE],–,–,–,–,–,–,–,–,–,–,–,–,–,–,–,–,–,–,"Papp B→A at 2 h, 10 µM [22]: 2.31 ×10⁻⁶ cm/s"
C/C(=N\NC(=N)N)c1ccc(NC(=O)Nc2ccc(OCC3CCC3)cc2)cc1,16,Active,16,16,32,16,32,16,16,Active,32,16,Active,Active,16,16,16,16,–
C/C(=N\NC(=N)N)c1ccc(NC(=O)Nc2ccc(I)cc2)cc1,10,–,–,–,–,–,–,–,–,–,–,–,–,–,–,–,–,–,–
C/C(=N\NC(=N)N)c1ccc(NC(=O)c2cc(C)oc2C)cc1,24,–,–,–,–,–,–,–,–,–,–,–,–,–,–,–,–,–,–
